Shown are actives, neighbours in structure and some others; about 3.2% of the full set was active somewhere.
Hck-Nef inh: inhibitors of Nef-activated human Hck kinase, primary screen, biochemical, Z-Lyte FRET, 384-well, Hck-YEEI; Recombinant Hck-YEEI plus Nef, Z-Lyte FRET kinase assay; hit rate 0.68% among 220,000; inhibition, % at 20 µM; Tyrosine-protein kinase HCK (Homo sapiens), P08631;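 active means Hck-Nef kinase inhibition above about 50%, limit read from the data; inactive means inhibition below that limit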;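 further: 0% = DMSO with Hck plus Nef and 100% = Hck alone without Nef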
Mcl1 Bid PPI: Mcl-1/Bid binding inhibitors, primary screen, biochemical, TR-FRET, 1536-well | hit rate 0.97% among 220,000 | inhibition, % at 21.7 µM | AID 1021, 2008 | Induced myeloid leukemia cell differentiation protein Mcl-1 (Homo sapiens), Q07820 | TR-FRET Mcl-1/Bid-Dy647 peptide binding;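 active means compounds that cut the binding signal by more than half at the single screening dose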;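 further: His-tagged Mcl-1 with europium anti-His antibody binding Bid BH3 peptide; 0% = Mcl-1 plus peptide wells and 100% = peptide-only wells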
Target sequence (Q07820 whole entry, looked up): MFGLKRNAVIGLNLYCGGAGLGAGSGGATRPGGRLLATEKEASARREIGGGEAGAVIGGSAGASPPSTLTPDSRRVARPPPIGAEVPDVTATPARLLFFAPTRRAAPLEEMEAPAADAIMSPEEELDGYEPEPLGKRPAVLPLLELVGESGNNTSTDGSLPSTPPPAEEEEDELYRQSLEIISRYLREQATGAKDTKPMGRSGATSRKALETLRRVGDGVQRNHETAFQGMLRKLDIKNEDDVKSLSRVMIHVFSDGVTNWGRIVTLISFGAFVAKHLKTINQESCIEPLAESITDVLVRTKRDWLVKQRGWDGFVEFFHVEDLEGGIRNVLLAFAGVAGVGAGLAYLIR
Biofilm kill mix: clotrimazole potentiators killing C. albicans biofilm, primary screen, 4-compound mixtures. C. albicans biofilm persisters + clotrimazole, fluorescence viability; primary screen in compound mixtures of four per well. inhibition, % at 7.6 µM. hit rate 0.02% among 120,000;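 active means inhibition above 30.3% in the primary screen of four-compound pools, then above 30% when the compound was retested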;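 further: compounds exposed to preformed 24 h biofilms for 48 h; 0% = untreated biofilm control and 100% = clotrimazole plus chlorhexidine kill blank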
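Test system: C. albicans biofilms. Buffer or medium: RPMI/MOPS medium, pH 7.0. Timing: 48 h compound exposure at 37 °C. Technique: Alamar Blue fluorescence. Evaluation: percent inhibition of biofilm viability.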
Bim-Mcl-1: inhibitors of Bim peptide binding to Mcl-1, primary screen, biochemical, bead-based flow cytometry, multiplex. inhibition, % at 10 µM. hit rate 0.1% among 190,000. AID 1009, 2008. Bim peptide-Mcl-1 binding. Induced myeloid leukemia cell differentiation protein Mcl-1 (Homo sapiens), Q07820; in the data active means inhibition above about 40%;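 further: 0% = no compound tracer wells and 100% = peptide blocker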
Mcl1 Noxa PPI: Mcl-1/Noxa binding inhibitors, primary screen, biochemical, TR-FRET, 1536-well. Induced myeloid leukemia cell differentiation protein Mcl-1 (Homo sapiens), Q07820. TR-FRET Mcl-1/Noxa peptide binding, 2 h. inhibition, % at 21.7 µM. hit rate 1.5% among 220,000. AID 1022, 2008;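 active means compounds that cut the protein-peptide binding signal by more than 50% relative to plate controls in a single-dose test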;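 further: His-tagged Mcl-1 with rhodamine Noxa BH3 peptide and terbium anti-His antibody; 0% = Mcl-1 plus Noxa peptide wells and 100% = peptide-only wells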
14-3-3 Bad PPI: inhibitors of 14-3-3 zeta/Bad binding, primary screen, biochemical, TR-FRET, bovine 14-3-3 zeta; 14-3-3 protein zeta/delta (Bos taurus), P63103; TR-FRET 14-3-3zeta/Dy647-pBad peptide displacement, 1 h; inhibition, % at 21.7 µM; hit rate 0.71% among 220,000; AID 781, 2007;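 active means inhibition above about 70%, limit read from the data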;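 further: 0% = full 14-3-3 plus peptide FRET controls and 100% = background without 14-3-3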
* = called active by the depositor; · = no result given; + = active, no number.

SMILES	Hck-Nef inh	Mcl1 Bid PPI	Biofilm kill mix	Bim-Mcl-1	Mcl1 Noxa PPI	14-3-3 Bad PPI
COc1ccc(S(=O)(=O)N(CC(=O)NC2CC2)C2CCCCC2)cc1Cl	-1	-1	·	-2	5	-1
O=C(Cn1c(O)c(/C=C2\C=Nc3ccccc32)sc1=O)N1CCOCC1	9	-21	4	3	1	-2
CC1Cc2cc(/C=C3/SC(=S)NC3=O)ccc2O1 (stereo not drawn)	14	-45	0	·	12	-3
O=C(O)c1cc(C(F)(F)F)nc2c(C(F)(F)F)cccc12	4	7	19	-1	-3	0
NS(=O)(=O)c1ccc(CCNC(=O)CSc2ccsc2[N+](=O)[O-])cc1	21	-35	20	5	53*	-7
CCOC(=O)N1CCC(N2C(=O)c3ccccc3C2Nc2ccc(Cl)cn2)CC1 (stereo not drawn)	3	-20	·	0	-3	2
Cc1cc(=O)n2[nH]c(-c3ccsc3-n3c(C)ccc3C)cc2n1	30	-87	4	·	97*	17
Cc1cc(/C=C2\SC(=S)NC2=O)c(C)n1-c1ccccc1	53*	-49	24	·	42	-1
Cc1cccc(C2Nc3ccccc3C(=O)N2NC(=O)c2ccc([N+](=O)[O-])cc2)n1 (stereo not drawn)	2	0	6	-6	6	74*
CCC1CSC(Nc2ccc(C(=O)/C=C/c3ccc(Br)cc3)cc2)=N1 (stereo not drawn)	-3	31	11	4	38	1
COc1ccc(C2CC(=O)c3cnn(-c4nc(C)cc(C)n4)c3C2)cc1 (stereo not drawn)	16	-23	16	-2	8	-1
O=c1c2ccccc2[nH]c2ccccc12	144*	-2	5	-2	1	-14
Cc1ccc(N2CC(=O)N(c3ccc(C)cc3)CC2=O)cc1	10	-20	19	·	-9	-11
CC(C)OC(=O)Nc1ccc2c(c1)N(C(=O)N1CCN(C)CC1)c1ccccc1CC2	7	12	13	·	51*	23
O=[N+]([O-])c1ccc(O)c2ncccc12	-3	6	32*	-1	73*	0
Cc1cccc(NC(=O)CN2C(=O)S/C(=C\c3cccn3-c3cccc(C(=O)O)c3)C2=O)c1	72*	-101	9	1	18	-4
CC(CS(=O)(=O)c1ccccc1[N+](=O)[O-])N1CCOCC1 (stereo not drawn)	-36	-22	21	0	5	-11
CCc1ccccc1NC(=O)c1cccc(NC(=O)/C=C/c2ccco2)c1	1	-20	-1	-6	19	18
O=C(Cn1cc(SCc2ccc(Cl)cc2)c2ccccc21)N1CCOCC1	4	52*	8	-4	2	-2
CCN(CC)S(=O)(=O)c1cccc(N=NC2=C(O)CCCC2=O)c1	1	-21	15	-1	34	-10
O=C(CN1CCc2ccccc2C1)Nc1cccc(S(=O)(=O)N2CCCC2)c1	-11	8	13	-2	12	80*
CCOC(=O)c1sc(N)nc1-c1ccccc1	2	-5	·	1	5	9
CCOc1ccc(C(=O)NCC(=O)Nc2ccc(N3CCOCC3)cc2)cc1OCC	30	-73	8	0	1	-17
CCOc1cc(/C=C2/SC(=S)NC2=O)ccc1OC(=O)c1ccco1	27	-4	10	-6	57*	2
CN(C(=O)Nc1cccc(C(F)(F)F)c1)C1CCCCC1	-12	-5	17	·	-2	-7
Cc1ccc(C)c(-n2c(=O)c(C#N)cc3c(=O)n4ccccc4nc32)c1	+	-19	3	0	2	-7
Cc1ccc(C)c(NC(=O)c2cc3ccccn3n2)c1	11	-34	·	2	19	-2
Cc1ccc(NC2Sc3ccccc3NC2=O)cc1 (stereo not drawn)	22	-32	7	-5	56*	0
Oc1cccc(C(O)CNCc2ccc(-c3ccccc3)cc2)c1 (stereo not drawn)	16	4	11	0	20	77*

Bioassay records from PubChem BioAssay.
